# Test results: ChEMBL document CHEMBL1124794, “Synthesis, chemistry, and antineoplastic activity of alpha-halopyridinium salts: potential pyridone prodrugs of acylated vinylogous carbinolamine tumor inhibitors” (J Med Chem, 1990)
# Values joined by “and” are separate entries in the source; they are usually repeats but may differ in a detail not shown here. Equal entries are not always repeated.
# Legend:
# [1] = Effect of Ionic strength (0.25 M NaCl)on the hydrolysis of pyridinium Moity in 0.02 M buffer concentration, pH 7.4,25 degree C; type: ADME
# Outline: (§1)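 Pyridinium salt in 0.02 M phosphate buffer, pH 7.4, 25 °C, with NaCl varied 0.10–1.0 M. Loss of the pyridinium chromophore's UV absorbance maximum (conversion to pyridone) followed over time. Pseudo-first-order kobs and half-life derived from that decay.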
# [2] = Effect of pH on the hydrolysis of pyridinium Moity in 0.05 M buffer concentration at the pH 7.4; type: ADME
# Outline: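 Pyridinium salt in 0.05 M phosphate buffer, pH 6.0–8.0 (set by pH meter), ionic strength 0.25 M, 25 °C. Decrease in the pyridinium UV absorbance maximum followed over time to give pseudo-first-order kobs and half-life.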
# [3] = Effect of Ionic strength (0.50 M NaCl)on the hydrolysis of pyridinium Moity in 0.02 M buffer concentration, pH 7.4,25 degree C; type: ADME; outline: as §1
# [4] = Half life at the ionic strength 0.50 M NaCl; type: ADME; outline: as §1
# MX1 = assay: In vivo activity against murine MX-1 tumor system at the dose of 75 mg/kg, activity expressed as %T/C.; type: functional, Mus musculus
# [5] = In vivo activity against murine M5076 tumor system at the dose of 25 mg/kg, activity expressed as %T/C.; type: functional, Mus musculus
# Outline: (§2)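 M5076: ascitic fluid with ca. 10^6 cells inoculated ip into CD2F1 mice. Dosing started 24 h after inoculation and was then given every 4 days for four doses in total, from solutions or suspensions made fresh each day. Toxicity day survivors were scored on day 5. Body weight difference is day 14 minus day 1. %T/C is based on median survival time versus controls.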
# [6] = In vivo activity against murine M5076 tumor system at the dose of 50 mg/kg, activity expressed as %T/C.; type: functional, Mus musculus
# L1210 [7] = assay: In vivo activity against murine L1210 tumor system at the dose of 100 mg/kg, activity expressed as TDS; 0/6; type: functional, Mus musculus
# Outline: as §2, with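 “L1210 lymphocytic leukemia:” for “M5076:”, “injected” for “inoculated”, “repeated daily” for “then given every 4 days”, “five” for “four”, “5” for “14”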
# P388 [8] = assay: In vivo activity against P388 Lymphocytic Leukemia in CD2F1 mice at the dose of mg/kg, activity expressed as KE; type: functional, Mus musculus
# [9] = Effect of phosphate buffer on the hydrolysis of alpha Fluoropyridinium Moity at the concentration of 0.05M, pH 6.5, 25 degree C; type: ADME
# Outline: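 α-Fluoropyridinium hydrolysis to pyridone in phosphate buffer at 0.02, 0.05 or 0.10 M, pH 6.5 or 8.0, ionic strength […] °C. Pyridinium UV absorbance maximum followed with time to give pseudo-first-order kobs and half-life.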
# [10] = Effect of pH on carbamate hydrolysis in 0.05 M buffer concentration at the pH 3.0, 25 degree C.; type: ADME
# Outline: (§3)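 Bis-carbamate in acetonitrile–water (1:1; buffer added to a 0.5 mg/mL acetonitrile solution), 0.05 M buffer, ionic strength 0.136 (KCl), 25 ± 0.1 °C. Buffers: phosphate pH 2.0; citrate pH 3.0–3.5; succinate pH 4.0; acetate pH 5.0; phosphate pH 6.0–8.0; borate pH 9.0; carbonate pH 10.0. HPLC bis-carbamate peak-area loss, ln(area0/areat) vs time slope = kobs. Duplicates averaged.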
# [11] = Effect of pH on carbamate hydrolysis in 0.05 M buffer concentration at the pH 5.0, 25 degree C.; type: ADME; outline: as §3
# [12] = Effect of pH on carbamate hydrolysis in 0.05 M buffer concentration at the pH 7.4, 25 degree C.; type: ADME; outline: as §3
# [13] = Effect of pH on carbamate hydrolysis in 0.05 M buffer concentration at the pH 8.0, 25 degree C.; type: ADME; outline: as §3
# [14] = Effect of phosphate buffer on carbamate hydrolysis in acetonitrile-water at the concentration of 0.01 M on pH 7.4, 25 degree C.; type: ADME
# Outline: (§4)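 Bis-carbamate in acetonitrile–water (1:1), 25 ± 0.1 °C. Citrate buffer at pH 3.0 or phosphate buffer at pH 7.4, at 0.01, 0.025 or 0.05 M, ionic strength 0.136 (KCl). Kinetics followed by HPLC as the decrease in bis-carbamate peak area. The regression slope of ln(area0/areat) vs time gave pseudo-first-order kobs. Duplicates averaged.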
# [15] = Effect of phosphate buffer on carbamate hydrolysis in acetonitrile-water at the concentration of 0.025 M on pH 3.0, 25 degree C.; type: ADME; settings: in the assay text read “citrate buffer” for “phosphate buffer”; outline: as §4
# [16] = Effect of Ionic strength on carbamate hydrolysis in acetonitrile-water at 0.05 M buffer concentration, pH 7.4,25 degree C; type: ADME
# Outline: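 Bis-carbamate in acetonitrile–0.05 M phosphate buffer (1:1), pH 7.4, 25 °C, at varied ionic strength. Loss of bis-carbamate HPLC peak area tracked over time. Pseudo-first-order kobs taken from the ln(area0/areat) vs time slope.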
# [17] = Half life at the pH 10.0; type: ADME; settings: buffer; outline: as §3
# [18] = Half life at the pH 5.0; type: ADME; settings: buffer; outline: as §3
# L1210 [19] = assay: In vivo activity against murine L1210 tumor system at the dose of 60 mg/kg, activity expressed as body weight difference; T-C; type: functional, Mus musculus
# Outline: as §2, with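 “L1210 lymphocytic leukemia:” for “M5076:”, “injected” for “inoculated”, “repeated daily” for “then given every 4 days”, “five” for “four”, “5” for “14”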
# L1210 [20] = assay: In vivo activity against murine L1210 tumor system at the dose of 100 mg/kg, activity expressed as %T/C.; type: functional, Mus musculus
# Outline: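 CD2F1 mice received ca. 10^6 L1210 cells in ascitic fluid ip. Treatment started 24 h after inoculation and was given daily for five doses in total. %T/C compares median survival time of treated and control animals.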
# [21] = In vivo activity against murine M5076 tumor system at the dose of 36 mg/kg, activity expressed as TDS; 10/10; type: functional, Mus musculus; outline: as §2
# [22] = In vivo activity against murine M5076 tumor system at the dose of 36 mg/kg, activity expressed as body weight difference; T-C; type: functional, Mus musculus; outline: as §2
# P388 [23] = assay: In vivo activity against P388 Lymphocytic Leukemia in CD2F1 mice at the dose of 100 mg/kg, activity expressed as body weight difference; T-C; type: functional, Mus musculus
# Outline: (§5)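 CD2F1 mice were inoculated with ascitic fluid holding ca. 10^6 P388 cells. Drug was given daily from 24 h after inoculation, from solutions or suspensions made fresh each day, some as a saline suspension. TDS is survivors/initial animals on day 5. BWD is body weight on day 5 minus day 1. %T/C compares median survival of treated and control mice.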
# P388 [24] = assay: In vivo activity against P388 Lymphocytic Leukemia in CD2F1 mice at the dose of 12.5 mg/kg, activity expressed as body weight difference; T-C; type: functional, Mus musculus; outline: as §5
# P388 [25] = assay: In vivo activity against P388 Lymphocytic Leukemia in CD2F1 mice at the dose of 200 mg/kg, activity expressed as body weight difference; T-C; type: functional, Mus musculus; outline: as §5
# P388 [26] = assay: In vivo activity against P388 Lymphocytic Leukemia in CD2F1 mice at the dose of 25 mg/kg, activity expressed as body weight difference; T-C; type: functional, Mus musculus; outline: as §5
# P388 [27] = assay: In vivo activity against P388 Lymphocytic Leukemia in CD2F1 mice at the dose of 100 mg/kg, activity expressed as KE; type: functional, Mus musculus
smiles,measurement,setting,value
CC(C)NC(=O)OCc1c(COC(=O)NC(C)C)c(-c2cc[n+](C)c(F)c2)n2c1CCC2.[I-],K obs,[1],0.02 min⁻¹
same,K obs,[2],0.0337 min⁻¹
same,K obs,[3],0.011 min⁻¹
same,half-life,[4],63.2 min
same,T/C,MX1,34%
same,T/C,[5],104%
same,T/C,[6],118%
same,TDS,L1210 [7],0
same,KE,P388 [8],1.25
same,K obs,[9],0.0072 min⁻¹
CC(C)NC(=O)OCc1c(COC(=O)NC(C)C)c(-c2ccn(C)c(=O)c2)n2c1CCC2,K obs,[10],0.0304 min⁻¹
same,K obs,[11],0.0139 min⁻¹
same,K obs,[12],0.013 min⁻¹
same,K obs,[13],0.0128 min⁻¹
same,K obs,[14],0.0133 min⁻¹
same,K obs,[15],0.0342 min⁻¹
same,K obs,[16],0.013 min⁻¹ and 0.0124 min⁻¹ and 0.008 min⁻¹
same,half-life,[17],52.3 min
same,half-life,[18],50 min
same,BWD,L1210 [19],-3.2 g
same,T/C,L1210 [20],146%
same,TDS,[21],10
same,BWD,[22],1.8 g
same,BWD,P388 [23],-1.8 g
same,BWD,P388 [24],-0.1 g
same,BWD,P388 [25],-1.4 g
same,BWD,P388 [26],-0.6 g
same,KE,P388 [27],0.69
